{"source": "ChEMBL document CHEMBL4422613", "about": "“Amarisolide F, an Acylated Diterpenoid Glucoside and Related Terpenoids from Salvia amarissima” (J Nat Prod, 2019)", "key": {"[1]": {"organism": "Homo sapiens", "test": "Inhibition of MDR protein in human MCF7/Vin cells cultured in absence of vinblastine assessed as reversal fold after 72 hrs by sulforhodamine B assay", "assay_type": "cell-based"}, "[2]": {"organism": "Homo sapiens", "test": "Inhibition of MDR protein in human MCF7/Vin cells cultured in presence of vinblastine assessed as reversal fold after 72 hrs by sulforhodamine B assay", "assay_type": "cell-based"}, "[3]": {"organism": "Homo sapiens", "test": "Inhibition of MDR protein in human MCF7/Vin cells cultured in absence of vinblastine assessed as reversal fold at 25 ug/ml after 72 hrs by sulforhodamine B assay", "assay_type": "cell-based"}, "[4]": {"organism": "Homo sapiens", "test": "Inhibition of MDR protein in human MCF7/Vin cells cultured in presence of vinblastine assessed as reversal fold at 25 ug/ml after 72 hrs by sulforhodamine B assay", "assay_type": "cell-based"}, "[5]": {"system": "MDA-MB-231", "test": "Cytotoxicity against human MDA-MB-231 cells after 72 hrs by sulforhodamine B assay", "assay_type": "functional, cell-based", "settings": "MDA-MB-231, 72 h"}, "[6]": {"system": "HeLa", "test": "Cytotoxicity against human HeLa cells after 72 hrs by sulforhodamine B assay", "assay_type": "functional, cell-based"}, "[7]": {"system": "HCT-15", "test": "Cytotoxicity against human HCT15 cells after 72 hrs by sulforhodamine B assay", "assay_type": "functional, cell-based", "settings": "HCT-15, 72 h"}, "[8]": {"system": "HCT-116", "test": "Cytotoxicity against human HCT116 cells after 72 hrs by sulforhodamine B assay", "assay_type": "functional, cell-based", "settings": "HCT-116, 72 h"}, "[9]": {"system": "MCF7", "test": "Cytotoxicity against human MCF7 cells after 72 hrs by sulforhodamine B assay", "assay_type": "functional, cell-based", "settings": "MCF7, 72 h", "method_in_brief": "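Cells kept in RPMI 1640 with 10% FBS at 37 °C, 5% CO2 in humidified air. Log-phase cells were treated in triplicate with compound at 0.4–42.1 μM for 72 h.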"}, "[10]": {"organism": "Homo sapiens", "test": "Inhibition of MDR protein in human MCF7/Vin cells cultured in absence of vinblastine assessed as reversal fold at 42.1 uM after 72 hrs by sulforhodamine B assay", "assay_type": "cell-based", "method_in_brief": "(§1)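 Sensitive MCF-7 and MDR MCF-7/Vin cells in RPMI 1640 with 10% FBS at 37 °C, 5% CO2. The Vin+ stock was kept in medium with […] vinblastine and the Vin− stock in vinblastine-free medium. Cells were exposed to vinblastine (0.7 nM–11 μM) with or without compound (42.1 μM) for 72 h.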"}, "[11]": {"organism": "Homo sapiens", "test": "Inhibition of MDR protein in human MCF7/Vin cells cultured in presence of vinblastine assessed as reversal fold at 42.1 uM after 72 hrs by sulforhodamine B assay", "assay_type": "cell-based", "method_in_brief": "as §1"}, "[12]": {"organism": "Homo sapiens", "test": "Inhibition of MDR protein in human MCF7/Vin cells cultured in absence of vinblastine assessed as reversal fold at 5 ug/ml after 72 hrs by sulforhodamine B assay", "assay_type": "cell-based"}, "[13]": {"organism": "Homo sapiens", "test": "Inhibition of MDR protein in human MCF7/Vin cells cultured in presence of vinblastine assessed as reversal fold at 5 ug/ml after 72 hrs by sulforhodamine B assay", "assay_type": "cell-based"}}}
{"molecule": "CC(=O)O[C@H]1O[C@@H](c2ccoc2)C[C@]12[C@H](C)C(=O)C[C@@]13COC(=O)C1=CC=C[C@H]32", "values": [{"measurement": "fold change (FC)", "setting": "[1]", "result": 54}, {"measurement": "fold change (FC)", "setting": "[2]", "result": 2.6}]}
{"molecule": "C[C@@H]1C(=O)CC2=C(/C=C\\C=C\\[C@@]13C[C@@H](O)c1ccoc1[C@H]3O)C(=O)OC2", "values": [{"measurement": "fold change (FC)", "setting": "[3]", "result": 8440}, {"measurement": "fold change (FC)", "setting": "[4]", "result": 10700}]}
{"molecule": "CC(=O)OC[C@H]1O[C@@H](OC(=O)[C@H]2CC[C@@]34COC(=O)[C@@]3(O)CC=C[C@@]4(O)[C@@]2(C)CC(=O)c2ccoc2)[C@H](O)[C@@H](O)[C@@H]1O", "values": [{"measurement": "IC50", "setting": "[5]", "result": "> 42", "unit": "µM"}, {"measurement": "IC50", "setting": "[6]", "result": "> 42", "unit": "µM"}, {"measurement": "IC50", "setting": "[7]", "result": "> 42", "unit": "µM"}, {"measurement": "IC50", "setting": "[8]", "result": "> 42", "unit": "µM"}, {"measurement": "IC50", "setting": "[9]", "result": "> 42", "unit": "µM"}, {"measurement": "fold change (FC)", "setting": "[10]", "result": 2.1}, {"measurement": "fold change (FC)", "setting": "[11]", "result": 12}]}
{"molecule": "COC(=O)[C@H]1[C@H]2C[C@@H]3c4[nH]c5cc(OC)ccc5c4CCN3C[C@H]2C[C@@H](OC(=O)c2cc(OC)c(OC)c(OC)c2)[C@@H]1OC", "values": [{"measurement": "fold change (FC)", "setting": "[12]", "result": 5}, {"measurement": "fold change (FC)", "setting": "[13]", "result": 29.2}]}
{"molecule": "O=C1C=CC[C@]2(O)C(=O)OC[C@@]12CCc1ccc(-c2ccoc2)oc1=O", "values": [{"measurement": "fold change (FC)", "setting": "[1]", "result": 3.1}, {"measurement": "fold change (FC)", "setting": "[2]", "result": 5.8}]}
